Experimental data as given in ChEMBL document CHEMBL1177685, “Novel structure-activity relationships and selectivity profiling of cage dimeric 1,4-dihydropyridines as multidrug resistance (MDR) modulators” (Bioorg Med Chem, 2010).

Tests used:
Format in all cases: cell-based
[1] = test system: L5178Y; assay: Inhibition of Pgp expressed in mouse L5178Y cells at 1 uM relative to control
Summary of the method: (§1)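 L5178Y mouse T lymphoma cells transduced with human mdr1 retrovirus (colchicine-selected) and parental L5178Y, 2×10^6/mL in serum-free McCoy's 5A, preincubated with inhibitor 10 min at rt. Rhodamine 123 (5.2 µM final) added for 20 min at 37 °C. Cells washed twice, resuspended in PBS, 1×10^4 cells read by flow cytometry. R = treated/untreated fluorescence ratio, divided by the parental-line ratio.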

[2] = test system: L5178Y; assay: Inhibition of Pgp expressed in mouse L5178Y cells at 10 uM relative to control; summary of the method: as §1
[3] = target: Multidrug resistance-associated protein 1 (Homo sapiens, UniProt P33527); assay: Inhibition of MRP1 expressed in human A2780 cells at 10 uM relative to control; conditions: a2780, 10 µM
[4] = target: ATP-binding cassette sub-family C member 2 (Homo sapiens, UniProt Q92887); assay: Inhibition of MRP2 expressed in human A2780 cells at 10 uM relative to control; conditions: a2780, 10 µM
Summary of the method: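 Cisplatin-induced A2780RCIS ovarian cells (maintained with cisplatin 10 ng/mL) and parental A2780P were seeded for 24 h, given fresh medium with inhibitor for 20 min at 37 °C, then carboxyfluorescein diacetate (2 µM final) for 40 min at 37 °C. After ice-cold PBS washes, 10,000 events were read by flow cytometry (488 nm excitation, 530 nm filter). MRP2 value = A2780RCIS uptake minus the MRP1-specific uptake in A2780P.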

[5] = target: T1, Broad substrate specificity ATP-binding cassette transporter ABCG2 (Homo sapiens, UniProt Q9UNQ0); assay: Inhibition of BCRP expressed in human EPG-257RNOV cells at 1 uM relative to control
T1 sequence (Q9UNQ0 whole entry): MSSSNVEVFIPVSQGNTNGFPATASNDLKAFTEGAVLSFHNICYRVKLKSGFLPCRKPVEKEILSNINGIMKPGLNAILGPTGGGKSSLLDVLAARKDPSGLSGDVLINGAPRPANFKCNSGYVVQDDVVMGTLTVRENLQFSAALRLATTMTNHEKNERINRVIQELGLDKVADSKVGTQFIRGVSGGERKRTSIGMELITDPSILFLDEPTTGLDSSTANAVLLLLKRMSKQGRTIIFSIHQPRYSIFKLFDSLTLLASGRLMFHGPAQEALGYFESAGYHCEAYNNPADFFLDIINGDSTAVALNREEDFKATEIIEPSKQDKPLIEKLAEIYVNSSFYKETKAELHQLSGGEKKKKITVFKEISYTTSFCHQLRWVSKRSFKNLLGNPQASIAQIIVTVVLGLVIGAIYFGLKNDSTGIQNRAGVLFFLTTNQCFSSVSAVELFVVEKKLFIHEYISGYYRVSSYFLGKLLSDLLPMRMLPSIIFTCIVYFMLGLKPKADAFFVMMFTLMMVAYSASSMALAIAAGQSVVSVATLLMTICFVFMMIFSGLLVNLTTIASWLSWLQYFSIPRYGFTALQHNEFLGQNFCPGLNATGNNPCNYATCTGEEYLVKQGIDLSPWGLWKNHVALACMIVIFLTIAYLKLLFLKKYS
Summary of the method: (§2)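 BCRP-overexpressing EPG85-257RNOV gastric carcinoma cells (kept in medium with mitoxantrone 0.2 µg/mL), 0.5×10^6 cells/mL, exposed to inhibitor 20 min at 37 °C. Mitoxantrone (20 µM final) then added for 60 min at 37 °C. Cells trypsinized, washed in ice-cold PBS, 10,000 events read by flow cytometry (488 nm excitation, 670 nm filter). R = treated/untreated fluorescence quotient, divided by the same quotient in parental EPG85-257P.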

[6] = target: T1, Broad substrate specificity ATP-binding cassette transporter ABCG2; assay: Inhibition of BCRP expressed in human EPG-257RNOV cells at 0.1 uM relative to control; summary of the method: as §2

Multidrug resistance-associated protein 1, sequence (P33527 whole entry): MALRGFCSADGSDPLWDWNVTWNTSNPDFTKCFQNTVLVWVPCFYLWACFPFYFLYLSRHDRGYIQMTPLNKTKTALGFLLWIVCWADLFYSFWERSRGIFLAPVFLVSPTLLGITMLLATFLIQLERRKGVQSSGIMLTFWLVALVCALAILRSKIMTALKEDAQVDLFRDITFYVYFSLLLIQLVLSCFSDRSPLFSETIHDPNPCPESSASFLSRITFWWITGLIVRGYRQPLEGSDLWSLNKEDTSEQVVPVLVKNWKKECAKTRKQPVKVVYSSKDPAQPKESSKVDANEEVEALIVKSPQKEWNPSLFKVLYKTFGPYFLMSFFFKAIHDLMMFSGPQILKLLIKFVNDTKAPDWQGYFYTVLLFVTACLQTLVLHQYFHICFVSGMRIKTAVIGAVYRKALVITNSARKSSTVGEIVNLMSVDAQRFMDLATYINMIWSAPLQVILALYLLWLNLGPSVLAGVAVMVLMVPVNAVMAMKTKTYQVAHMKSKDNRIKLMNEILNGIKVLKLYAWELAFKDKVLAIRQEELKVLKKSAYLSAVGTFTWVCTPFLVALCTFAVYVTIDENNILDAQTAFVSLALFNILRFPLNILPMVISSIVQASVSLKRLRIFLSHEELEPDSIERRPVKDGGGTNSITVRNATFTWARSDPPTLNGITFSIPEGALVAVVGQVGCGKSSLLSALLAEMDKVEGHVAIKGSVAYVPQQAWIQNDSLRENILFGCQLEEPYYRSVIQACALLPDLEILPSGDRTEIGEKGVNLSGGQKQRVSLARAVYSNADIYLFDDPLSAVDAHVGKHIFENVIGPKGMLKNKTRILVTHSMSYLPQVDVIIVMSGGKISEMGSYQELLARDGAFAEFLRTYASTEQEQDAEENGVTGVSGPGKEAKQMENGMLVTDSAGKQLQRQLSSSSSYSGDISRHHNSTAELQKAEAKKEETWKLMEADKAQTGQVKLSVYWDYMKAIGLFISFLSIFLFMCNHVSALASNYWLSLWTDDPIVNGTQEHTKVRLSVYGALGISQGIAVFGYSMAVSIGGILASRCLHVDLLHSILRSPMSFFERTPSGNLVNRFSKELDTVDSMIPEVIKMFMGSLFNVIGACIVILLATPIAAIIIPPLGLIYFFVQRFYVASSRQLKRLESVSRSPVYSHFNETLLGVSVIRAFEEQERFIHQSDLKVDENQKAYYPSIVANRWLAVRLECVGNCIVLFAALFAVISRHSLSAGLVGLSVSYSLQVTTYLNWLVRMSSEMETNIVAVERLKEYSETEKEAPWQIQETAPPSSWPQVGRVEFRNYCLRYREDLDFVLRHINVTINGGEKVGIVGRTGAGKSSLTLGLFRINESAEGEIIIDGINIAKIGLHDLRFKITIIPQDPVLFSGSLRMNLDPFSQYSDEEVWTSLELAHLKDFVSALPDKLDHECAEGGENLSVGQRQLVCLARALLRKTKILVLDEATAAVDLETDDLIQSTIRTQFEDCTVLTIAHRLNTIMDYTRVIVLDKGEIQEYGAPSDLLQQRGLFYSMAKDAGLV
ATP-binding cassette sub-family C member 2, sequence (Q92887 whole entry): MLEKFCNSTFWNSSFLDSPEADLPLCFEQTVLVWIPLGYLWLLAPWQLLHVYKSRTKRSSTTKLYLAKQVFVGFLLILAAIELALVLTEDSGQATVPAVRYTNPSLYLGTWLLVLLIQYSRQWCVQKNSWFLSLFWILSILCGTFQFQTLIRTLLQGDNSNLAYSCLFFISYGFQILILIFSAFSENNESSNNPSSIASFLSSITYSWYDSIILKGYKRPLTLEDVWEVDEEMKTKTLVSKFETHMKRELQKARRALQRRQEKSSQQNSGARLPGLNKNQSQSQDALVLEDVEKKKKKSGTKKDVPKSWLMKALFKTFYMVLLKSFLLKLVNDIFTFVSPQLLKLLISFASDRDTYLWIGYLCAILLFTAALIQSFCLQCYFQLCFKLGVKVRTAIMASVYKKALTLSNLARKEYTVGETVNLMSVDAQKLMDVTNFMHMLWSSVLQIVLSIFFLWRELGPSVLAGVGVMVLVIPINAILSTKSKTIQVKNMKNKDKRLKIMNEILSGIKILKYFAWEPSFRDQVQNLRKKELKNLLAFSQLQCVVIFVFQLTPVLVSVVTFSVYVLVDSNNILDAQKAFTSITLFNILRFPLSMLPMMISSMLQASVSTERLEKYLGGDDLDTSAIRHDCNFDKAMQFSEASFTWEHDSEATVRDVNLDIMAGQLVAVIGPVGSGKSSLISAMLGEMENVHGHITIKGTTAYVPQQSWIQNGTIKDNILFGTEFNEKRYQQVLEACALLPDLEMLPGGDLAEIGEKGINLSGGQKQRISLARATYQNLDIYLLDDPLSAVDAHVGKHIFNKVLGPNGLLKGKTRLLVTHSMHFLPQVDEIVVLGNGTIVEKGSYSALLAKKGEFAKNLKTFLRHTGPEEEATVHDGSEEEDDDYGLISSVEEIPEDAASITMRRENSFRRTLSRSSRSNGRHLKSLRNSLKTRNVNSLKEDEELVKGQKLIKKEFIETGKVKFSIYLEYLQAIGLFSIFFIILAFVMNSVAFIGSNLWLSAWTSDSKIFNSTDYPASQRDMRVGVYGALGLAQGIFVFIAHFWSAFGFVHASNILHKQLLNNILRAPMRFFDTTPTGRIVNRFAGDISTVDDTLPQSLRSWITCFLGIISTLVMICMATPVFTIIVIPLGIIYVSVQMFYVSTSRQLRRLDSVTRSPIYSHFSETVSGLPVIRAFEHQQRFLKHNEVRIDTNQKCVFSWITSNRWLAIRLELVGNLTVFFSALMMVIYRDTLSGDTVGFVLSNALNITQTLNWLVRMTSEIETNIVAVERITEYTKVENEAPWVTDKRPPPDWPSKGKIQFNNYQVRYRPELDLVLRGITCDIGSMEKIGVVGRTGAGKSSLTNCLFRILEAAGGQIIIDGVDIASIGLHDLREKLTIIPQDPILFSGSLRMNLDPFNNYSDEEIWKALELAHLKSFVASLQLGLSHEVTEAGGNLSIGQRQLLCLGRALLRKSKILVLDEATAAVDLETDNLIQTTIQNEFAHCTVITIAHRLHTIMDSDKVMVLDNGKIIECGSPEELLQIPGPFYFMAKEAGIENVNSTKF

Structure (SMILES) | Ratio [1] | Ratio [2] | Ratio [3] | Ratio [4] | Ratio [5] | Ratio [6]
OC[C@]12C3N(Cc4ccc(OCc5ccccc5)cc4)C4[C@@]5(CO)C(N(Cc6ccc(OCc7ccccc7)cc6)C1[C@]3(CO)[C@@H]5c1ccccc1)[C@]4(CO)[C@@H]2c1ccccc1 | 2.3 | 28 | 2.5 | 0.75 | 1.2 | 
OC[C@]12C3N(Cc4cccc(OCc5ccccc5)c4)C4[C@@]5(CO)C(N(Cc6cccc(OCc7ccccc7)c6)C1[C@]3(CO)[C@@H]5c1ccccc1)[C@]4(CO)[C@@H]2c1ccccc1 | 117 | 205 | 2.8 | 0.97 | 4.2 | 1.5
COc1ccc2c3c([nH]c2c1)[C@H](C=C(C)C)N1C(=O)[C@@H]2CCCN2C(=O)[C@@H]1C3 [FUMITREMORGIN] |  |  |  |  | 6 | 1.9
OC[C@]12C3N(Cc4ccccc4)C4[C@@]5(CO)C(N(Cc6ccccc6)C1[C@]3(CO)[C@@H]5c1cccc(O)c1)[C@]4(CO)[C@@H]2c1cccc(O)c1 | 1.2 | 3 | 1.3 | 1.05 | 1.1 | 
OC[C@]12C3N(Cc4ccccc4)C4[C@@]5(CO)C(N(Cc6ccccc6)C1[C@]3(CO)[C@@H]5c1ccccc1)[C@]4(CO)[C@@H]2c1ccccc1 | 4.1 | 29 | 2.3 | 1.02 | 1.9 | 1.1
COc1ccc(CN2C3[C@]4(CO)C5N(Cc6ccc(OC)cc6)C6[C@@](CO)(C2[C@]6(CO)[C@H]4c2ccccc2)[C@H](c2ccccc2)[C@@]35CO)cc1 | 3.5 | 13 | 3.4 | 1.1 | 3.2 | 1.2
OC[C@]12C3N(Cc4ccccc4)C4[C@@]5(CO)C(N(Cc6ccccc6)C1[C@]3(CO)[C@@H]5c1ccncc1)[C@]4(CO)[C@@H]2c1ccncc1 | 2.4 | 7.7 | 2.2 | 0.74 | 1.2 | 
OC[C@]12C3N(Cc4cccnc4)C4[C@@]5(CO)C(N(Cc6cccnc6)C1[C@]3(CO)[C@@H]5c1ccccc1)[C@]4(CO)[C@@H]2c1ccccc1 | 1.2 | 1.1 | 1.1 | 0.9 |  | 
OC[C@]12C3N(Cc4ccccc4)C4[C@@]5(CO)C(N(Cc6ccccc6)C1[C@]3(CO)[C@@H]5c1ccc(OCc3ccccc3)cc1)[C@]4(CO)[C@@H]2c1ccc(OCc2ccccc2)cc1 | 3.3 | 47 | 1 | 1.56 | 3.5 | 1.4
COc1ccc2c(c1)c(CC(=O)O)c(C)n2C(=O)c1ccc(Cl)cc1 [INDOMETHACIN] |  |  | 4.1 | 0.75 |  | 
OC[C@]12C3N(Cc4ccncc4)C4[C@@]5(CO)C(N(Cc6ccncc6)C1[C@]3(CO)[C@@H]5c1ccccc1)[C@]4(CO)[C@@H]2c1ccccc1 | 1.5 | 1.1 | 1.2 | 0.8 | 1.3 | 
OC[C@]12C3N(Cc4ccc(O)cc4)C4[C@@]5(CO)C(N(Cc6ccc(O)cc6)C1[C@]3(CO)[C@@H]5c1ccccc1)[C@]4(CO)[C@@H]2c1ccccc1 | 1.5 | 3.3 | 1.6 | 0.82 | 1.1 | 
OC[C@]12C3N(Cc4ccccc4)C4[C@@]5(CO)C(N(Cc6ccccc6)C1[C@]3(CO)[C@@H]5c1ccc(O)cc1)[C@]4(CO)[C@@H]2c1ccc(O)cc1 | 1.3 | 1.5 | 1.8 | 0.63 | 1.5 | 
OC[C@]12C3N(Cc4ccccc4)C4[C@@]5(CO)C(N(Cc6ccccc6)C1[C@]3(CO)[C@@H]5c1cccc(OCc3ccccc3)c1)[C@]4(CO)[C@@H]2c1cccc(OCc2ccccc2)c1 | 65 | 125 | 1.9 | 0.97 | 2.8 | 1.3
COc1ccc(CN2C3[C@]4(CO)C5N(Cc6ccc(OC)cc6)C6[C@@](CO)(C2[C@]6(CO)[C@H]4c2ccc(OC)cc2)[C@H](c2ccc(OC)cc2)[C@@]35CO)cc1 | 3.1 | 46 | 4.8 | 1.25 | 6.1 | 1.5
